According to ChEMBL document CHEMBL5247578, “Effective synthesis of benzimidazoles-imidazo[1,2-a]pyrazine conjugates: A comparative study of mono-and bis-benzimidazoles for antitumor activity” (Eur J Med Chem, 2019):

Assays:
Albumin = Albumin (Bos taurus, UniProt P02769); assay: Binding affinity to bovine serum albumin assessed as quenching constant by fluorescence spectroscopic method; conditions: cattle
Calf thymus DNA = assay: Binding affinity to calf thymus DNA assessed as DNA intercalation by measuring Stem-Volmer quenching constant at temperature of 298 K by fluorescence spectroscopic method; type: nucleic-acid assay; conditions: Bos taurus
CCRF-CEM = assay: Antiproliferative activity against human CCRF-CEM cells assessed as cell growth at 0.00000001 M incubated for 48 hrs by SRB assay relative to control; type: functional; conditions: dose 10 nM, read-out: Activity
In short: (§1)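 NCI-60 five-dose screen over 10^-4–10^-8 M (10-fold dilutions). Cells grown in RPMI 1640 with 5% FBS and 2 mM L-glutamine, seeded at 5,000–40,000 cells/well and preincubated 24 h. Drug from DMSO stock, 48 h at 37 °C, 5% CO2. Adherent cells TCA-fixed and stained with 0.4% SRB; A515 read. Percent growth = (Ti−Tz)/(C−Tz)×100, or (Ti−Tz)/Tz×100 when Ti<Tz.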

HCC 2998 = assay: Antiproliferative activity against human HCC 2998 cells assessed as cell growth at 0.00000001 M incubated for 48 hrs by SRB assay relative to control; type: functional; conditions: dose 10 nM, read-out: Activity
In short: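 NCI-60 five-dose screen (10^-4 to 10^-8 M). Cells grown in RPMI 1640 with 5% FBS and 2 mM L-glutamine, plated at 5,000-40,000 cells/well and preincubated 24 h. Drug given from DMSO stock, then 48 h at 37 °C, 5% CO2. For adherent lines, cells fixed with cold TCA, SRB-stained and read at 515 nm. Percent growth taken against time-zero and untreated control.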

TK-10 = assay: Antiproliferative activity against human TK-10 cells assessed as cell growth inhibition by measuring lethal concentration incubated for 48 hrs by sulforhodamine B assay; type: functional; conditions: read-out: LC50 (the source's name)
In short: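 NCI-60 five-dose screen (10^-4 to 10^-8 M, 10-fold dilutions; DMSO stocks). Cells in RPMI 1640 with 5% FBS and 2 mM L-glutamine, preincubated 24 h, then exposed 48 h at 37 °C, 5% CO2. Fixed with cold TCA, stained with 0.4% SRB, absorbance read at 515 nm. Time-zero plates used as reference. LC50 taken from [(Ti-Tz)/Tz]×100 […].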

A498 = assay: Antiproliferative activity against human A498 cells assessed as cell growth inhibition by measuring lethal concentration incubated for 48 hrs by sulforhodamine B assay; type: functional; conditions: read-out: LC50 (the source's name)
SK-MEL-28 [1] = assay: Antiproliferative activity against human SK-MEL-28 cells assessed as cell growth inhibition by measuring lethal concentration incubated for 48 hrs by sulforhodamine B assay; type: functional; conditions: read-out: LC50 (the source's name)
A549 = assay: Antiproliferative activity against human A549 cells assessed as cell growth inhibition by measuring lethal concentration incubated for 48 hrs by sulforhodamine B assay; type: functional; conditions: read-out: LC50 (the source's name)
OVCAR-4 = assay: Growth inhibition against human OVCAR-4 cells assessed as total growth inhibitory concentration incubated for 48 hrs by sulforhodamine B assay; type: functional
KM12 = assay: Growth inhibition against human KM12 cells assessed as total growth inhibitory concentration incubated for 48 hrs by sulforhodamine B assay; type: functional
NCI-H460 = assay: Growth inhibition against human NCI-H460 cells assessed as total growth inhibitory concentration incubated for 48 hrs by sulforhodamine B assay; type: functional
NCI-H23 = assay: Growth inhibition against human NCI-H23 cells assessed as total growth inhibitory concentration incubated for 48 hrs by sulforhodamine B assay; type: functional
HOP-92 = assay: Growth inhibition against human HOP-92 cells assessed as total growth inhibitory concentration incubated for 48 hrs by sulforhodamine B assay; type: functional
RPMI-8226 = assay: Growth inhibition against human RPMI-8226 cells assessed as total growth inhibitory concentration incubated for 48 hrs by sulforhodamine B assay; type: functional
BT-549 = assay: Growth inhibition against human BT-549 cells incubated for 48 hrs by sulforhodamine B assay; type: functional
MCF7 [2] = assay: Growth inhibition against human MCF7 cells incubated for 48 hrs by sulforhodamine B assay; type: functional
SK-OV-3 [3] = assay: Growth inhibition against human SK-OV-3 cells incubated for 48 hrs by sulforhodamine B assay; type: functional
OVCAR-8 = assay: Growth inhibition against human OVCAR-8 cells incubated for 48 hrs by sulforhodamine B assay; type: functional
NCI-H226 = assay: Antiproliferative activity against human NCI-H226 cells assessed as cell growth at 0.0000001 M incubated for 48 hrs by SRB assay relative to control; type: functional; conditions: dose 100 nM, read-out: Activity
NCI-H322M = assay: Antiproliferative activity against human NCI-H322M cells assessed as cell growth at 0.0000001 M incubated for 48 hrs by SRB assay relative to control; type: functional; conditions: dose 100 nM, read-out: Activity
UACC-257 = assay: Antiproliferative activity against human UACC-257 cells assessed as cell growth at 0.0000001 M incubated for 48 hrs by SRB assay relative to control; type: functional; conditions: dose 100 nM, read-out: Activity
OVCAR-5 = assay: Antiproliferative activity against human OVCAR-5 cells assessed as cell growth at 0.0000001 M incubated for 48 hrs by SRB assay relative to control; type: functional; conditions: dose 100 nM, read-out: Activity
SF-268 = assay: Antiproliferative activity against human SF-268 cells assessed as cell growth at 0.000001 M incubated for 48 hrs by SRB assay relative to control; type: functional; conditions: read-out: Activity
SF-295 = assay: Antiproliferative activity against human SF-295 cells assessed as cell growth at 0.000001 M incubated for 48 hrs by SRB assay relative to control; type: functional; conditions: read-out: Activity
SF-539 = assay: Antiproliferative activity against human SF-539 cells assessed as cell growth at 0.000001 M incubated for 48 hrs by SRB assay relative to control; type: functional; conditions: read-out: Activity
CAKI-1 = assay: Antiproliferative activity against human CAKI-1 cells assessed as cell growth at 0.000001 M incubated for 48 hrs by SRB assay relative to control; type: functional; conditions: read-out: Activity; in short: as §1
MCF7 [4] = assay: Antiproliferative activity against human MCF7 cells assessed as cell growth at 0.000001 M incubated for 48 hrs by SRB assay relative to control; type: functional; conditions: read-out: Activity
SK-MEL-28 [5] = assay: Antiproliferative activity against human SK-MEL-28 cells assessed as cell growth at 0.00001 M incubated for 48 hrs by SRB assay relative to control; type: functional; conditions: read-out: Activity
SK-MEL-5 = assay: Antiproliferative activity against human SK-MEL-5 cells assessed as cell growth at 0.00001 M incubated for 48 hrs by SRB assay relative to control; type: functional; conditions: read-out: Activity
SK-OV-3 [6] = assay: Antiproliferative activity against human SK-OV-3 cells assessed as cell growth at 0.00001 M incubated for 48 hrs by SRB assay relative to control; type: functional; conditions: read-out: Activity
ACHN = assay: Antiproliferative activity against human ACHN cells assessed as cell growth at 0.00001 M incubated for 48 hrs by SRB assay relative to control; type: functional; conditions: read-out: Activity; in short: as §1
RXF 393 = assay: Antiproliferative activity against human RXF 393 cells assessed as cell growth at 0.0001 M incubated for 48 hrs by SRB assay relative to control; type: functional; conditions: read-out: Activity

Albumin, sequence (P02769 whole entry): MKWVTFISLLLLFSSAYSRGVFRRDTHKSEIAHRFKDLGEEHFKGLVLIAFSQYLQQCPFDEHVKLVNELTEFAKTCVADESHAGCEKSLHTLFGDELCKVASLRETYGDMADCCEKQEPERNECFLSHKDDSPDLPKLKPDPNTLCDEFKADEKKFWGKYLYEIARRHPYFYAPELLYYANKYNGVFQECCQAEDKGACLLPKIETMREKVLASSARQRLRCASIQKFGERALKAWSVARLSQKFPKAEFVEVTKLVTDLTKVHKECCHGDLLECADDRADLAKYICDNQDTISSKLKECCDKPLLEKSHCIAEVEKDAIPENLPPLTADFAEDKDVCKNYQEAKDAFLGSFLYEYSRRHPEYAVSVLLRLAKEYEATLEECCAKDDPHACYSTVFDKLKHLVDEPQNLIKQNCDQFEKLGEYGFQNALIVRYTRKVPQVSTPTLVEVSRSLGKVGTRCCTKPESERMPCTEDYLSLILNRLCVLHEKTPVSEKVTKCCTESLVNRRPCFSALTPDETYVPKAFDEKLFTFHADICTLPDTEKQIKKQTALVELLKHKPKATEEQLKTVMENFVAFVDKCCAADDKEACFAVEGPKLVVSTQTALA

Structure (SMILES) | Kq (Albumin) | KSV (Calf thymus DNA) | growth at 0.01 µM (CCRF-CEM) [%] | growth at 0.01 µM (HCC 2998) [%] | CC50 (TK-10) [µM] | CC50 (A498) [µM] | CC50 (SK-MEL-28 [1]) [µM] | CC50 (A549) [µM] | TGI (OVCAR-4) [µM] | TGI (KM12) [µM] | TGI (NCI-H460) [µM] | TGI (NCI-H23) [µM] | TGI (HOP-92) [µM] | TGI (RPMI-8226) [µM] | GI50 (BT-549) [µM] | GI50 (MCF7 [2]) [µM] | GI50 (SK-OV-3 [3]) [µM] | GI50 (OVCAR-8) [µM] | growth at 0.1 µM (NCI-H226) [%] | growth at 0.1 µM (NCI-H322M) [%] | also measured
c1ccc(Cn2cnc3ccc(-c4nc(-c5ccc6c(c5)ncn6C5CCCCC5)cn5ccnc45)cc32)cc1 | 1.14 10^13/M/sec | 1.19 10^4/M | 100 | 94 | > 100 | 6.85 | > 100 | > 100 | > 100 | 4.93 | 5.66 | 4.49 | 2.62 | 4.5 | 1.2 | 2.72 | 2.53 | 2.6 | 103 | 91 | growth at 0.1 µM (UACC-257): 105%; growth at 0.1 µM (OVCAR-5): 89%; growth at 1 µM (SF-268): 82%; growth at 1 µM (SF-295): 74%; growth at 1 µM (SF-539): 53%; growth at 1 µM (CAKI-1): 71%; growth at 1 µM (MCF7 [4]): 87%; growth at 10 µM (SK-MEL-28 [5]): -9%; growth at 10 µM (SK-MEL-5): -90%; growth at 10 µM (SK-OV-3 [6]): -24%; growth at 10 µM (ACHN): 11%; growth at 100 µM (RXF 393): -33%
COc1ccc(-c2cn3ccnc3c(-c3ccc4ncn(C5CCCCC5)c4c3)n2)cc1 | 1.16 10^13/M/sec | 4.65 10^4/M | 106 | 97 | > 100 | > 100 | > 100 | > 100 | > 100 | > 100 | > 100 | > 100 | > 100 | > 100 | 0.41 | 0.64 | 0.508 | 3.16 | 96 | 90 | growth at 0.1 µM (UACC-257): 104%; growth at 0.1 µM (OVCAR-5): 90%; growth at 1 µM (SF-268): 65%; growth at 1 µM (SF-295): 18%; growth at 1 µM (SF-539): 35%; growth at 1 µM (CAKI-1): 44%; growth at 1 µM (MCF7 [4]): 40%; growth at 10 µM (SK-MEL-28 [5]): 33%; growth at 10 µM (SK-MEL-5): -40%; growth at 10 µM (SK-OV-3 [6]): -5%; growth at 10 µM (ACHN): 13%; growth at 100 µM (RXF 393): 19%
